Data on 2 compounds can be found in ChEMBL document CHEMBL3525950, “Autoinhibition of CYP3A4 leads to important role of CYP2C8 in imatinib metabolism: variability in CYP2C8 activity may alter plasma concentrations and response” (Drug Metab Dispos, 2013).

A word on the Cmax: it is the maximum level reached in the sampled fluid or tissue. The bioavailability is dose-corrected exposure relative to a reference, in per cent. As usually defined, the fraction unbound is the share of the substance not bound to proteins or other matrix.

Bounds are passed on as bounds.

Data set [1] is described as follows: Cmax in chronic myeloid leukemia patient at 400 mg, qd by multiple dose study. Details: dose 400 mg. To be noted: human, in vivo. Format: ADME, organism-based.
Data set [2] is described as follows: Oral bioavailability in chronic myeloid leukemia patient. The class given is ADME, organism-based. To be noted: human, in vivo.
Data set [3] concerns the target T1, Cytochrome P450 2C8 (Homo sapiens, UniProt P10632).
T1 sequence (P10632 whole entry): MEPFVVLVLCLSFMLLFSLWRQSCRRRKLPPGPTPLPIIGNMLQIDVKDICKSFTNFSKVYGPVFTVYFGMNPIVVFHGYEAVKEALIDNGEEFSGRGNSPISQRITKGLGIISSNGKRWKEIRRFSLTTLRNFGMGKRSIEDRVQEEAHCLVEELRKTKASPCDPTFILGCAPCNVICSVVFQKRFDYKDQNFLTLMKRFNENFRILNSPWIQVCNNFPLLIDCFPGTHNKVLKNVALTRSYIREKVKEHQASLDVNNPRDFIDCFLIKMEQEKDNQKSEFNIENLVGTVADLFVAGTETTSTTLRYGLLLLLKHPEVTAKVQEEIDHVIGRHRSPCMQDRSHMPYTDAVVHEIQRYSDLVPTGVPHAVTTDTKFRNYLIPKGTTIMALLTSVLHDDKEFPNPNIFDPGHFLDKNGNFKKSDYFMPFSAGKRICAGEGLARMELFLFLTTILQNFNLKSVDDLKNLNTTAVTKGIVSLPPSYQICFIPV
The data set is described as follows: Activity of human recombinant CYP2C8 in supersomes assessed as intrinsic clearance for enzyme-mediated drug metabolism by LC/MS analysis. Format: ADME. The essentials:
(§1)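 N-DMI formation kinetics: imatinib 0.10–320 µM with CYP2C8 (33 pmol/ml, 4 min), CYP3A4 (13 pmol/ml, 3 min) or CYP3A5 (10 pmol/ml, 30 min), 0.1 mg/ml protein. Run in phosphate pH 7.4 with 1 mM NADPH at 37°C, in triplicate, read by LC-MS/MS. Fits used substrate-inhibition (CYP2C8, CYP3A4) or Michaelis–Menten (CYP3A5) models; CLint = Vmax/Km.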

For data set [4], the target named is T2, Cytochrome P450 1A2 (Homo sapiens, UniProt P05177).
T2 sequence (P05177 whole entry): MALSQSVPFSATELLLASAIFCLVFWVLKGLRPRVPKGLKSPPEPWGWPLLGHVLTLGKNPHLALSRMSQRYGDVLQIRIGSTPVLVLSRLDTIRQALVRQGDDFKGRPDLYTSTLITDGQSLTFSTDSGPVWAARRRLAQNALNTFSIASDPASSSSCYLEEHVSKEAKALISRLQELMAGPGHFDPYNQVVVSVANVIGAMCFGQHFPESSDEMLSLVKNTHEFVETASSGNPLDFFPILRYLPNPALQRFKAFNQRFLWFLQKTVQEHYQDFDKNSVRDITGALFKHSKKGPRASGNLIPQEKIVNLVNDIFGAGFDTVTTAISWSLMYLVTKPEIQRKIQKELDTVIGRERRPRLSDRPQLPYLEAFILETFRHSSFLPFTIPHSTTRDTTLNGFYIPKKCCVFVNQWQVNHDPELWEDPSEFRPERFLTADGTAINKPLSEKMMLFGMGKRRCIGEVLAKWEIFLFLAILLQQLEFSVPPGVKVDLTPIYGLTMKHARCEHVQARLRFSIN
The data set is described as follows: Activity of human recombinant CYP1A2 in supersomes assessed as enzyme-mediated drug metabolism at 0.05 to 0.1 uM after 30 mins by LC/MS analysis. Format: ADME. To be noted: 0.5 h. The essentials: (§2)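 Recombinant P450 (CYP1A2 50, CYP2C8 158, CYP2D6 72, CYP3A4 66, CYP3A5 50 pmol/ml; 0.5 mg/ml protein) incubated with 0.1 µM N-DMI, and also 0.05 µM with CYP2C8/3A4/3A5. Run in 0.1 M sodium phosphate pH 7.4 with 1 mM NADPH at 37°C, in triplicate. N-DMI depletion was followed by LC-MS/MS; k_dep was fitted over 0–30 min and CLint = k_dep/[P450].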

Data set [5] concerns the target T3, Cytochrome P450 3A5 (Homo sapiens, UniProt P20815). The data set is described as follows: Activity of human recombinant CYP3A5 in supersomes assessed as intrinsic clearance for enzyme-mediated drug metabolism by LC/MS analysis. The class given is ADME. The essentials: as §1
The target in data set [6] is T1, Cytochrome P450 2C8. The data set is described as follows: Activity of human recombinant CYP2C8 in supersomes assessed as enzyme-mediated drug metabolism at 0.05 to 0.1 uM after 30 mins by LC/MS analysis. The class given is ADME. To be noted: 0.5 h. In a few lines:
as §2

The subject of another data set is CYP3A4. The data set is described as follows: Fraction unbound in human liver microsomes containing CYP3A4 after 60 mins. Format: ADME.
The next data set deals with CYP2C8. The data set is described as follows: Fraction unbound in human liver microsomes containing CYP2C8 after 60 mins. The class given is ADME. In general terms: Liver microsomes are a subcellular fraction often used to study metabolism.
The next data set relates to CYP2D6. The data set is described as follows: Fraction unbound in human liver microsomes containing CYP2D6 after 60 mins. Format: ADME.
In data set [7] the target is T4, Cytochrome P450 3A4 (Homo sapiens, UniProt P08684). The data set is described as follows: Activity of human recombinant CYP3A4 in supersomes assessed as enzyme-mediated drug metabolism at 0.05 to 0.1 uM after 30 mins by LC/MS analysis. The class given is ADME. To be noted: 0.5 h. In a few lines: as §2
T4 sequence (P08684 whole entry): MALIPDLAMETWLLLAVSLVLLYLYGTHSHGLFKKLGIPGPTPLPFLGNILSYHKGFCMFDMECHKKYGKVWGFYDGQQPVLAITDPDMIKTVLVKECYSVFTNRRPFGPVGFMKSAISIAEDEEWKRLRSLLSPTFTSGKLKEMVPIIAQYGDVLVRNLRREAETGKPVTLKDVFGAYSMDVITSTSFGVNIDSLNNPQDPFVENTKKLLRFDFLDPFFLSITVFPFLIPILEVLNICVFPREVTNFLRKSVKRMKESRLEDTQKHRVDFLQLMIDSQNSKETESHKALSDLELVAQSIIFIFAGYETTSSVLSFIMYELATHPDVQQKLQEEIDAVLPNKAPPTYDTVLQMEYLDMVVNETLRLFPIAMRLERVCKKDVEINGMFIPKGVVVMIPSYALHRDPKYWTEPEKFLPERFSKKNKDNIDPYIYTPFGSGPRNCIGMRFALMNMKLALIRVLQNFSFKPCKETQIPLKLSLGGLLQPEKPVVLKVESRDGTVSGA
For data set [8], the target named is T5, Cytochrome P450 2D6 (Homo sapiens, UniProt P10635). The data set is described as follows: Activity of human recombinant CYP2D6 in supersomes assessed as enzyme-mediated drug metabolism at 0.05 to 0.1 uM after 30 mins by LC/MS analysis. Format: ADME. The note with it: 0.5 h. In a few lines: as §2
T5 sequence (P10635 whole entry): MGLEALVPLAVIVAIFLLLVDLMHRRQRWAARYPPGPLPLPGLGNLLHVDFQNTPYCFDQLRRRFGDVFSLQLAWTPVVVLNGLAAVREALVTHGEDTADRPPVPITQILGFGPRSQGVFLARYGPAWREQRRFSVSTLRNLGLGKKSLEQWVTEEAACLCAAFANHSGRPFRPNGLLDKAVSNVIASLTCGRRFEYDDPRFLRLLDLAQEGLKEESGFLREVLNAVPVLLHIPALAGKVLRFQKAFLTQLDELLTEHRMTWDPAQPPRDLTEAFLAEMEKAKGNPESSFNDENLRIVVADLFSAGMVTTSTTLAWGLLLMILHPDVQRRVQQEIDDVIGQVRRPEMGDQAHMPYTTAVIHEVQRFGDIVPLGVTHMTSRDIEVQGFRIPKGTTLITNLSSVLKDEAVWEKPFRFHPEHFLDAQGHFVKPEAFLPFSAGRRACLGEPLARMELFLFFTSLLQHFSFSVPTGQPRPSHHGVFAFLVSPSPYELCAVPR
The test system of a further data set is CYP3A5. The data set is described as follows: Fraction unbound in human liver microsomes containing CYP3A5 after 60 mins. Format: ADME.
Data set [9] concerns the target T5, Cytochrome P450 2D6. The data set is described as follows: Activity of human recombinant CYP2D6 in supersomes assessed as intrinsic clearance for enzyme-mediated drug metabolism by LC/MS analysis.
Data set [10] has as its target T2, Cytochrome P450 1A2. The data set is described as follows: Activity of human recombinant CYP1A2 in supersomes assessed as intrinsic clearance for enzyme-mediated drug metabolism by LC/MS analysis.
Data set [11] deals with T4, Cytochrome P450 3A4. The data set is described as follows: Activity of human recombinant CYP3A4 in supersomes assessed as intrinsic clearance for enzyme-mediated drug metabolism by LC/MS analysis. Format: ADME. The essentials:
as §1

The next data set concerns CYP1A2. The data set is described as follows: Fraction unbound in human liver microsomes containing CYP1A2 after 60 mins. Format: ADME.
The target of data set [12] is T3, Cytochrome P450 3A5. The data set is described as follows: Activity of human recombinant CYP3A5 in supersomes assessed as enzyme-mediated drug metabolism at 0.05 to 0.1 uM after 30 mins by LC/MS analysis. The class given is ADME. To be noted: 0.5 h. In a few lines: as §2

T3 sequence (P20815 whole entry): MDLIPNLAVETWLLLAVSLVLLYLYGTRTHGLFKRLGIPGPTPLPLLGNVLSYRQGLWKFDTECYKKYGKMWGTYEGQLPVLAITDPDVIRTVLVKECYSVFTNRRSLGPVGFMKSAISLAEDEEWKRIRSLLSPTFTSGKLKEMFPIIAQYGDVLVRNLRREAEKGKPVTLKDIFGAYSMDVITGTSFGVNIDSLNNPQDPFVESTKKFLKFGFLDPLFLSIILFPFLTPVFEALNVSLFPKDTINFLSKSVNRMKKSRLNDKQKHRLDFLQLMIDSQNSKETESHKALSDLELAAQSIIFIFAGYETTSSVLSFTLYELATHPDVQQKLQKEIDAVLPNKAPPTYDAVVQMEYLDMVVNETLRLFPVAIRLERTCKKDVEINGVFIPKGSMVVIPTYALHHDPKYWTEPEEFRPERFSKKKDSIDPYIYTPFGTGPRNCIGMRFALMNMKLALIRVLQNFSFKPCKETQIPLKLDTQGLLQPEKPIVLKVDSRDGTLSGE

The compound `CS(=O)(=O)O.Cc1ccc(NC(=O)c2ccc(CN3CCN(C)CC3)cc2)cc1Nc1nccc(-c2cccnc2)n1` [IMATINIB MESYLATE] had a Cmax in data set [1] of 2200 ng/mL. Moreover, the bioavailability in data set [2] was > 97%.

On to `CS(=O)(=O)O.Cc1ccc(NC(=O)c2ccc(CN3CCNCC3)cc2)cc1Nc1nccc(-c2cccnc2)n1`, for which the CL stood at 0.06 µL/min at Cytochrome P450 2C8 [3]; 0.09 µL/min at Cytochrome P450 3A5 [5]; 0.05 µL/min at Cytochrome P450 2D6 [9]; 0.03 µL/min at Cytochrome P450 1A2 [10]; 0.5 µL/min on Cytochrome P450 3A4 [11]. Also, the Drug metabolism result on Cytochrome P450 1A2 [4] is listed as “metabolite_not_detected”; at Cytochrome P450 2C8 [6], “metabolite_detected”; on Cytochrome P450 3A4 [7], “metabolite_detected”; at Cytochrome P450 2D6 [8], “metabolite_not_detected”; at Cytochrome P450 3A5 [12] it was “metabolite_not_detected”. Moreover, the fraction unbound at 1 h with CYP3A4, with CYP2C8, in the data set on CYP2D6, with CYP3A5 and with CYP1A2 was 0.8 throughout.
